Lmaj promast – Leishmania major promastigote growth inhibition, primary screen; Leishmania major promastigotes, resazurin fluorescence viability; inhibition, % at 10 µM; hit rate 9% among 200,000; AID 1063, 2008; in the data active means inhibition above about 50%;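 further: promastigotes grown with compound for 44 hours at 28 °C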
T cruzi repl – inhibitors of intracellular T. cruzi growth, primary screen, luminescence, NIH3T3 host cells. AID 1885, 2009. T. cruzi beta-gal in NIH3T3, 90 h. hit rate 1.4% among 300,000. inhibition, % (concentration not given with the values);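 active means mean inhibition across valid replicates above about 55%, limit read from the data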;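 further: signal also drops with host cell toxicity which is not excluded here; 0% = plate median of DMSO wells and 100% = zero luminescence signal; higher percent means less beta-gal luminescence so fewer parasites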
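Assay system: NIH/3T3 fibroblasts plus reporter T. cruzi. Amount: NIH/3T3 cells, 5,000 per well. Buffer or medium: DMEM, 2% fetal bovine serum. Doses: compound pinned at 50 nL/well, DMSO. Schedule: ≥90 h infection period, 3 h prior cell attachment. Signal: luminescent β-galactosidase signal after 60 min lysis. Read-out: parasite load inhibition, %.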
Hep lipid drop – inhibitors of hepatocyte lipid droplet formation, primary screen, imaging, high-throughput imaging, BODIPY stain; AML12 mouse hepatocytes, oleate lipid droplets; hit rate 0.4% among 240,000; inhibition, % at 6.5 µM; AID 1656, 2009;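 active means lipid droplet intensity inhibited by at least 50%, with more than 500 cells counted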
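Material – AML12 mouse liver cells · Also added – oleate loading, 100 µM · Compound dosing – 6.5 µM single-point dosing · Times – overnight treatment with compound plus oleate · Measured by – fluorescence imaging, 20x objective, two fields per well · Read-out – percent inhibition of filter-corrected integrated lipid droplet intensity per well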
Redox H2O2 prof – compounds producing H2O2 with reducing agent – biochemical, NIH compound library profiling, artefact control for MLSCN library redox annotation, primary screen; DTT-dependent redox cycling H2O2, phenol red/HRP absorbance; 100% = 100 µM peroxide control, 0% = buffer; activation, % at 10 µM; hit rate 0.03% among 200,000; AID 878, 2007;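 active means activation of at least 50% relative to the plate's high and low controls in the primary single-dose screen; inactive means activation below 50%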;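 further: compound incubated with DTT at 0.8 mM final as the reducing agent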
MPTP block – mitochondrial permeability transition pore inhibitors, primary screen, biochemical, isolated mouse mitochondria, absorbance; inhibition, % at 10 µM; hit rate 1.4% among 360,000; Ca2+ swelling absorbance, 30 min;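 active means inhibition of 50% or more, scaled per plate between neutral and stimulator controls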;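 further: 0% = DMSO wells given calcium and 100% = 1 mM EGTA wells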
An asterisk follows results filed as active. The sample as a whole holds a higher share of hits than the screen did.

`CCCN(C)C1CN(Cc2cn(Cc3ccc(F)cc3)nn2)S(=O)(=O)C1` (stereo unspecified) gave MPTP block 1.5.
For CSc1ccc(CN2CCN(Cc3ccc([N+](=O)[O-])cc3)CC2)cc1 the results were Lmaj promast 90.6*, T cruzi repl 66.1*, Hep lipid drop -0.6, Redox H2O2 prof -1.3 and MPTP block 1.5.
For COc1ccc(NC(=O)COc2ccc(/C=N/NC(=O)c3cccnc3)cc2OC)cc1 the results were Lmaj promast 55.3*, T cruzi repl -6.6, Hep lipid drop -4.2, Redox H2O2 prof 0.2 and MPTP block 0.8.
COc1ccc(S(=O)(=O)N(CCCN2CCOCC2)Cc2cccc3ccccc23)cc1 was read as Lmaj promast 99.0*, T cruzi repl 2.6, Hep lipid drop 15.0, Redox H2O2 prof 0.6 and MPTP block 1.7.
COC(=O)c1cccc(NC(=O)c2cccnc2C(=O)O)c1C was read as Lmaj promast -5.6, T cruzi repl -3.8, Hep lipid drop -7.6, Redox H2O2 prof -0.3 and MPTP block -1.9.
`CCCn1c2ccc(/C(C)=N\O)cc2c2cc(/C(C)=N/O)ccc21` gave Lmaj promast 59.4*, T cruzi repl 3.5, Redox H2O2 prof 2.7 and MPTP block -2.9.
For COc1ccc(OC)c(S(=O)(=O)Nc2cc(OC)c(Cl)cc2OC)c1 the results were Lmaj promast 62.3*, T cruzi repl -4.6, Hep lipid drop -43.0, Redox H2O2 prof 2.8 and MPTP block 1.6.
`COc1cccc(CNC(=O)C2CCN(S(=O)(=O)c3ccc(Br)s3)CC2)c1` gave T cruzi repl 9.8, Hep lipid drop -1.2 and MPTP block 2.6.
`COC(=O)c1ccc[n+](CC(=O)c2ccc(Br)cc2)c1` gave Lmaj promast 56.4*, T cruzi repl -8.5, Hep lipid drop 3.7 and MPTP block 1.5.
CNc1c(NC(=O)c2ccc3c(c2)OCO3)c(=O)oc2ccccc12 was read as T cruzi repl -16.5, Hep lipid drop 3.1 and MPTP block -0.2.
Screening CCC(CC)NC(=O)C1CC(=O)N(CCc2ccc(F)cc2)C1 (stereo unspecified) returned T cruzi repl -22.7, Hep lipid drop 2.2 and MPTP block -0.6.
Screening Cc1ccc(NC(=O)C2CCN(c3cnccn3)CC2)cc1 returned Lmaj promast 78.0*, T cruzi repl 63.0*, Hep lipid drop 6.1, Redox H2O2 prof -1.0 and MPTP block -0.2.
Cc1cc2cc(CN(Cc3nnnn3C3CCCCC3)CC3CCCO3)c(=O)[nH]c2cc1C (stereo unspecified) was read as Lmaj promast 81.9*, T cruzi repl 17.3, Redox H2O2 prof 0.8 and MPTP block -0.2.
`COCCCNC(=O)CCSc1ccc(Cl)cc1` gave Lmaj promast -3.7, T cruzi repl -6.4, Redox H2O2 prof -2.6 and MPTP block -0.4.
For Cc1ccc[n+](CC(=O)c2ccc(Cl)cc2)c1 the results were T cruzi repl 4.8, Hep lipid drop -10.4 and MPTP block 0.4.
`O=C(NCCN1CCC(n2c(=O)[nH]c3ccccc32)CC1)N1c2ccccc2Sc2ccccc21` gave MPTP block -1.4.
COc1cc(NC(=O)c2cc3ccccc3o2)ccc1NC(=O)c1ccco1 was read as T cruzi repl 3.8, Hep lipid drop 31.8 and MPTP block 0.1.
`COc1ccc(-c2nnc(Nc3ccc(OC)c(C(=O)N4CCCCC4)c3)c3ccccc23)cc1` gave Lmaj promast 53.0*, T cruzi repl 13.9, Hep lipid drop 21.2, Redox H2O2 prof 0.2 and MPTP block 0.3.
Screening COc1cc(/C=C/C(=O)O)cc(OC)c1O returned T cruzi repl -10.2 and MPTP block -2.8.
CN(CC1CCCN(CCc2cccc(C(F)(F)F)c2)C1)C(=O)c1ccco1 (stereo unspecified) was read as T cruzi repl 60.4*, Hep lipid drop -12.3 and MPTP block 0.3.
`Cc1c(C(=O)N2CCN(Cc3ccc4c(c3)OCO4)CC2)sc2ncnc(N3CCN(c4ccccc4F)CC3)c12` gave T cruzi repl 64.0*, Hep lipid drop -17.9 and MPTP block 3.2.
Screening Cc1ccc(N2C(=O)CC(Sc3nc4ccccc4o3)C2=O)cc1Cl (stereo unspecified) returned Lmaj promast -4.9, T cruzi repl 69.5*, Redox H2O2 prof -6.8 and MPTP block 3.4.
For COc1ccc(OC)c(CNC(=O)CCc2cn(C)c3ccccc23)c1 the results were T cruzi repl 1.3, Hep lipid drop -79.5 and MPTP block 0.0.
COc1ccc(NC(=O)CCCn2c(=O)c3sccc3n(Cc3ccccc3C)c2=O)cc1 was read as Lmaj promast 89.3*, T cruzi repl 18.2, Hep lipid drop -23.6, Redox H2O2 prof 0.3 and MPTP block 3.3.
For CCCCOc1cc(C)nc(NCc2ccccc2)n1 the results were Lmaj promast 39.5, T cruzi repl 29.8, Redox H2O2 prof 4.7 and MPTP block 4.7.
Screening CCCC(C(=O)Nc1ccc2c(C)cc(=O)oc2c1)c1ccccc1 (stereo unspecified) returned T cruzi repl 10.4, Hep lipid drop -4.8 and MPTP block 2.8.
OCCC1CN(Cc2ccc3c(c2)CCO3)CCN1C1CCCC1 (stereo unspecified) was read as Lmaj promast 31.1, T cruzi repl 1.2, Hep lipid drop 5.5, Redox H2O2 prof -1.6 and MPTP block 1.8.
`CCN(CC)c1nc2ccccc2c(N)c1-c1ccccc1` gave Lmaj promast 100.3*, T cruzi repl 21.3, Redox H2O2 prof 2.6 and MPTP block 1.0.
`Clc1ccccc1/C=N/NC1=Nc2cccc3cccc1c23` gave Lmaj promast 9.1, T cruzi repl 7.5, Hep lipid drop 9.3, Redox H2O2 prof 2.1 and MPTP block -0.8.
For O=C(CCC1CCCC1)NCCCN1CCOCC1 the results were Lmaj promast 67.1*, T cruzi repl 0.0, Hep lipid drop -2.5, Redox H2O2 prof 1.2 and MPTP block 0.8.
`CCn1c(=NC(=O)CS(=O)(=O)c2ccc(C)cc2)sc2cccc(OC)c21` gave T cruzi repl 59.2* and MPTP block -0.7.
`Cc1ccc(CNC(=O)c2ccc(S(=O)(=O)N(C)C)cc2)n1C` gave T cruzi repl -1.8, Hep lipid drop 0.7 and MPTP block -1.7.
CC(C)(C)c1ccc(C(=O)NNC(=O)CNC(=O)c2cccs2)cc1 was read as MPTP block -1.0.
CCOC(=O)c1ccc(NC(=S)NCCCN2CCN(C3CCCCC3)CC2)cc1 was read as Lmaj promast 53.2*, T cruzi repl 30.1, Hep lipid drop 1.4, Redox H2O2 prof -0.7 and MPTP block 1.3.
COC(=O)c1ccc(OC(=O)C23CCC(C)(C(=O)O2)C3(C)C)cc1 (stereo unspecified) was read as Lmaj promast -7.3, T cruzi repl -2.8, Hep lipid drop 1.5, Redox H2O2 prof 0.2 and MPTP block 1.3.
